# The sample as a whole holds a higher share of hits than the screen did.
# T cruzi HTS: intracellular Trypanosoma cruzi inhibition. AID 651903. intracellular Trypanosoma cruzi in host cells, plate reader. 22,000 tested, 4.9% active. activity score (inhibition), % at 5.01 µM; in the data active = activity score above about 55%; inconclusive = no clear call, values can overlap the other calls;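 also: parasites and compound incubated about four days before reading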
# A1 apoptosis 2: compounds inhibiting A1, read as caspase activation | 24,000 tested, under 10 active | MEF A1-2A-BIM cells, caspase-Glo luminescence, 3 h; percent of clofoctol response, DMSO zero | caspase activation, % (no concentration beside the values) | AID 2465; in the data active = caspase activation above about 5.9%; inconclusive = no clear call, values can overlap the other calls; inactive = below about 2.2%
#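 Evaluation: Caspase-3/7 activity from luminescence increase | Assay system: A1-2A-BIM mouse embryonic fibroblasts | Quantity: 2500 MEF cells/well | Medium: RPMI-1640 plus 10% FBS | Detection: Caspase-Glo 3/7 luminescence, 1 h at room temperature | Dosing: 50 nL compound per well, pinned | Timing: Cells settled overnight, compound exposure 3 h at 37 °C, 5% CO2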
# INS-1E rescue: INS-1E beta cell protection from cytokine death | INS-1E cytokine-induced death, ATP luminescence, 48 h; normalised: neutral wells 0, positive control 100 | protection from cytokine-induced ATP loss, % at 10 µM | 20,000 tested, 0.1% active;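 active = mean replicate protection from cytokine-induced ATP loss at least 50% and at least 75% of replicates each reaching 50%; inconclusive = meets only one of the two criteria, mean or replicate share; inactive = fails both the mean and replicate share criteria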
#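 Assay system: INS-1E rat insulinoma cells. Amount: 8000 cells per well. Medium: phenol-red-free RPMI with 5% fetal bovine serum. Reagent: IL-1β, TNF-α and IFN-γ cytokine mix. Doses: one compound concentration, pin transfer. Schedule: 48 h co-treatment, 10 min post-lysis read. Detection: CellTiter-Glo luminescence measuring cellular ATP.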
# Numbers stand for hits; . = inactive; ? = inconclusive; / = no result shown.
SMILES,T cruzi HTS,A1 apoptosis 2,INS-1E rescue
CCCCCCC/C=N/NC(=O)CCCCCCC(=O)OC,.,.,.
[N-]=[N+]=Nc1ccccc1C[C@]1(C(=O)NCCN2CCOCC2)N=C(c2ccc(OCCCO)cc2)O[C@H]1c1ccccc1,/,.,/
O=C(CCCCCCC(=O)Nc1ccccc1O)N/N=C/c1cccc(Oc2ccccc2)c1,.,/,.
C[C@H]1CN([C@@H](C)CO)C(=O)Cc2cc(NC(=O)Nc3ccc(C(F)(F)F)cc3)ccc2O[C@H]1CN(C)Cc1ccc(C(=O)Nc2ccccc2N)cc1,86.9,.,.
C[C@H](CO)N1C[C@H](C)[C@H](CN(C)C(=O)NC2CCCCC2)Oc2c(NS(=O)(=O)c3ccc(F)cc3)cccc2C1=O,58.7,.,.
C[C@H]1CN([C@@H](C)CO)C(=O)Cc2cc(NC(=O)NC3CCCCC3)ccc2O[C@@H]1CN(C)Cc1ccc(Cl)c(Cl)c1,65.4,.,.
O=C(N/N=C/c1ccc(OCCO)cc1)c1ccccc1O,.,.,.
C[C@@H]1CN([C@H](C)CO)C(=O)c2cccc(NS(=O)(=O)c3ccccc3)c2O[C@@H]1CN(C)Cc1ccc(-c2ccccc2)cc1,.,/,.
C[C@H](CO)N1C[C@H](C)[C@H](CN(C)S(=O)(=O)c2ccccc2)Oc2ncc(C#Cc3ccccc3)cc2C1=O,.,.,/
COc1ccc(/C=N/NC(=O)c2cccc(C(=O)NO)c2)cc1OC,.,/,.
C[C@@H]1CN([C@@H](C)CO)C(=O)c2cccc(NC(=O)Nc3ccccc3)c2O[C@H]1CN(C)S(=O)(=O)c1ccc(Cl)cc1,.,/,.
Cc1noc(C)c1S(=O)(=O)Nc1ccc2c(c1)CC(=O)N([C@@H](C)CO)C[C@H](C)[C@@H](CN(C)Cc1ccc(C(F)(F)F)cc1)O2,61,/,.
O=C(O)CCCCCCC(=O)N/N=C/c1ccc([N+](=O)[O-])s1,.,.,.
COc1ccc(NC(=O)Nc2ccc3c(c2)C(=O)N([C@H](C)CO)C[C@H](C)[C@H](CN(C)C(=O)Nc2ccc(C(F)(F)F)cc2)OCCCC[C@@H](C)O3)cc1,.,.,.
C=CCNC(=O)[C@H]1[C@@H]2C(=O)O[C@@H](c3ccccc3)[C@@H](c3ccccc3)N2[C@@H](c2ccc(OCCO)cc2)[C@]12C(=O)N(C(=O)OCCOC)c1ccc(C#CC3(O)CCCCCC3)cc12,/,.,/
O=C(CCCCCCC(=O)Nc1ccccc1O)N/N=C/c1cccnc1Br,.,/,.
C[C@@H]1CN([C@@H](C)CO)C(=O)c2cccc(NC(=O)Nc3ccc(F)cc3)c2O[C@H]1CN(C)Cc1ccc(C(=O)Nc2ccccc2N)cc1,73.0,/,.
C[C@@H]1CCCCO[C@H](CN(C)Cc2ccccc2)[C@@H](C)CN([C@H](C)CO)C(=O)c2cc(NC(=O)Nc3ccc(F)cc3)ccc2O1,.,.,.
C[C@H](CO)N1C[C@H](C)[C@H](CN(C)S(=O)(=O)c2ccccc2)Oc2ncc(-c3cc4ccccc4o3)cc2C1=O,61.6,.,/
C[C@H](CO)N1C[C@H](C)[C@H](CN(C)C(=O)Nc2ccc3c(c2)OCO3)Oc2ncc(C#CC(C)(C)O)cc2C1=O,.,/,.
C[C@H]1CN([C@@H](C)CO)C(=O)Cc2cc(NS(=O)(=O)c3cccs3)ccc2O[C@@H]1CN(C)S(=O)(=O)c1ccc(F)cc1,.,/,.
C[C@H](CO)N1C[C@H](C)[C@H](CN(C)Cc2ccncc2)Oc2c(NC(=O)c3ccncc3)cccc2C1=O,.,.,.
Cc1ccc(S(=O)(=O)N(C)C[C@H]2Oc3ccc(NS(=O)(=O)c4cccs4)cc3CC(=O)N([C@H](C)CO)C[C@H]2C)cc1,72,.,.
C[C@@H]1CCCCO[C@@H](CN(C)Cc2ccc(C(F)(F)F)cc2)[C@@H](C)CN([C@H](C)CO)C(=O)c2cc(NS(=O)(=O)c3ccc(Cl)cc3)ccc2O1,63,/,.
C[C@@H]1CN([C@H](C)CO)C(=O)Cc2cc(NC(=O)Nc3ccc(F)cc3)ccc2O[C@@H]1CN(C)CC1CC1,/,.,/
SMILES,T cruzi HTS,A1 apoptosis 2,INS-1E rescue
O=C(CCCCCCC(=O)Nc1ccccc1O)N/N=C/c1cccs1,.,.,.
C[C@@H]1CN([C@H](C)CO)C(=O)c2cccc(NC(=O)Nc3ccc4c(c3)OCO4)c2O[C@H]1CN(C)Cc1ccc(C(=O)Nc2ccccc2N)cc1,77,/,.
CC(=O)Nc1ccc(C(=O)Nc2ccccc2[N+](=O)[O-])cc1,/,.,/
C[C@@H]1CN([C@H](C)CO)C(=O)Cc2cc(NC(=O)Nc3ccc(C(F)(F)F)cc3)ccc2O[C@@H]1CN(C)Cc1ccc(-c2ccccc2)cc1,76,/,.
C[C@H]1CN([C@@H](C)CO)C(=O)Cc2cc(NC(=O)Nc3ccccc3)ccc2O[C@H]1CN(C)Cc1ccc(Cl)c(Cl)c1,.,.,.
C[C@H]1CN([C@@H](C)CO)C(=O)Cc2cc(NC(=O)Nc3cccc4ccccc34)ccc2O[C@H]1CN(C)CC1CCCCC1,61.8,/,.
Cc1ccc(S(=O)(=O)N(C)C[C@@H]2Oc3ncc(C#CCN(C)C)cc3C(=O)N([C@H](C)CO)C[C@@H]2C)cc1,.,/,/
C[C@@H]1CN([C@H](C)CO)C(=O)c2cccc(NC(=O)Nc3ccc4c(c3)OCO4)c2O[C@@H]1CN(C)Cc1ccc(Oc2ccccc2)cc1,.,/,.
COC(=O)CCCCCCC(=O)N/N=C/c1ccc(NC(=O)OC(C)(C)C)cc1,.,/,.
CCCCCCC/C=N/NC(=O)c1ccccc1O,.,.,.
COC(=O)C[C@H]1O[C@@]2(C[C@@H]1[Si](C)(C)C)C(=O)N(C)c1ccccc12,/,.,/
COc1ccc(S(=O)(=O)Nc2ccc3c(c2)CC(=O)N([C@H](C)CO)C[C@@H](C)[C@@H](CN(C)S(=O)(=O)c2ccc(OC)cc2)O3)cc1,67,.,.
Cc1noc(C)c1S(=O)(=O)Nc1ccc2c(c1)C(=O)N([C@H](C)CO)C[C@H](C)[C@H](CN(C)Cc1ccc(-c3ccccc3)cc1)O2,65,.,.
COc1ccc(C#Cc2ccc3c(c2)[C@]2(C(=O)N3)[C@H](C(=O)NC[C@H](O)c3ccccc3)[C@H]3C(=O)O[C@H](c4ccccc4)[C@H](c4ccccc4)N3[C@@H]2c2ccc(O)cc2)cc1,/,.,/
COc1ccc(S(=O)(=O)N(C)C[C@@H]2Oc3ccc(NC(=O)Nc4ccc(C(F)(F)F)cc4)cc3CC(=O)N([C@@H](C)CO)C[C@H]2C)cc1,/,.,/
C[C@H](CO)N1C[C@H](C)[C@@H](CN(C)S(=O)(=O)c2ccc(Cl)cc2)Oc2c(NC(=O)c3ccc(-c4nccs4)cc3)cccc2C1=O,.,/,.
C[C@H](CO)N1C[C@H](C)[C@@H](CN(C)C(=O)Cc2ccccc2)OCCCC[C@H](C)Oc2ccc(NC(=O)Nc3ccc(F)cc3)cc2C1=O,/,.,/
C[C@@H]1CN([C@@H](C)CO)C(=O)c2cc(NC(=O)Nc3ccccc3)ccc2O[C@@H](C)CCCCO[C@H]1CN(C)S(=O)(=O)c1ccc(Cl)cc1,/,.,/
O=S(=O)(N[C@@H]1CCCN(Cc2cccc(OCCO)c2)C1)c1cccc(F)c1,/,.,/
O=C(O)CCCCCCC(=O)N/N=C/c1cc(Br)ccc1O,.,.,.
